# Molecular target: Signal transducer and activator of transcription 3 (Homo sapiens, UniProt P40763)
# Test: Inhibition of STAT3 by Western blotting
# Outline: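 Phosphotyrosine Stat3 levels in treated cells, tested up to 10 µM. Cells washed in ice-cold PBS, lysed in SDS sample buffer, equal protein run on SDS-PAGE and transferred to PVDF. Blots blocked in 5% nonfat milk/TBST, then phospho-Stat3 and β-tubulin antibodies at 4 °C overnight, secondary 2 h room temperature, ECL detection. IC50 derived.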
# Chain of Signal transducer and activator of transcription 3 (P40763 whole entry): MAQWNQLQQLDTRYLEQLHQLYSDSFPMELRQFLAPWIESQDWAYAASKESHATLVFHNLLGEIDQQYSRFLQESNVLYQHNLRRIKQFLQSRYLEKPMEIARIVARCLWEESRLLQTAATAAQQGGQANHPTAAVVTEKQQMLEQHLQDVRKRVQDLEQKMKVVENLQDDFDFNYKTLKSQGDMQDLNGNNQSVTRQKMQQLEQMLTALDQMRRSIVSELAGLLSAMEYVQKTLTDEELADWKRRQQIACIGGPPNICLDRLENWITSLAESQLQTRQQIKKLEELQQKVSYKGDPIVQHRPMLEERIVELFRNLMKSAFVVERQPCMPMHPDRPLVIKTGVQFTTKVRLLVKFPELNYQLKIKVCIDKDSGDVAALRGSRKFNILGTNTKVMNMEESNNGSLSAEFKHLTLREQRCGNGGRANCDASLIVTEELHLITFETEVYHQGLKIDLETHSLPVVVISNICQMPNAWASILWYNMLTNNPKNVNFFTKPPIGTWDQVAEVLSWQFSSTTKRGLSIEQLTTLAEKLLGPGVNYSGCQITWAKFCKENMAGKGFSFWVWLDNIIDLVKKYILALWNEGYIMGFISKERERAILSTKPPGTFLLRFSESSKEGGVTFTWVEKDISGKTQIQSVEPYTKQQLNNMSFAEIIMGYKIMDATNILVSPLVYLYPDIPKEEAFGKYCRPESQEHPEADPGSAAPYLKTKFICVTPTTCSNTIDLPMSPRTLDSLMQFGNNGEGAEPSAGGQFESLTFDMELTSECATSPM
structure (smiles),measurement,value
CC(=O)OC(C)(C)/C=C/C(=O)[C@](C)(O)[C@H]1[C@H](O)C[C@@]2(C)[C@@H]3CC=C4[C@H](C[C@H](O)C(=O)C4(C)C)[C@]3(C)C(=O)C[C@]12C [CUCURBITACIN B],IC50,3000 nM

# Reference: BindingDB's records for doi:10.1021/np800692t (Chinese Academy of Sciences, 2010)
